≈ marks a conversion by molar mass, not a printed value. Calls of active or inactive are those of the source. No cut-off for these calls is given here. A value given as a limit tells only on which side of the number the result lay.

A short description of data set [1]: Solubility in simulated gastric fluid at pH 2.0. It is filed as physicochemical. To be noted: simulated gastric fluid, read-out: solubility.
Data set [2] in a line: Solubility in simulated intestinal fluid at pH 7.5. It is filed as physicochemical.
Data set [3] can be described thus: Stability in monkey liver microsomes assessed as prodrug hydrolysis. The data set is classed as ADME, Macaca mulatta, Microsome. To be noted: rhesus monkey. The method, boiled down: (§1)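 Ester prodrug incubated in liver microsomal preparations from mouse, rat, dog, monkey and human; percent of ester remaining followed at 0, 10, 30 and 90 min. A buffer-only incubation without microsomes served as control.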
Background: Liver microsomes are a subcellular fraction often used to study metabolism.

Data set [4] has as its system Liver microsomes. Description: Stability in human liver microsomes assessed as prodrug hydrolysis. It is filed as ADME, Microsome. The method, boiled down:
as §1

Data set [5] can be described thus: Oral bioavailability in rat at 50 mg/kg. To be noted: in vivo. The data set is classed as ADME, organism-based. A digest of the protocol:
(§2)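 Ester prodrug given orally (rat and dog 50 mg/kg, monkey 30 mg/kg). Plasma exposure measured as the parent acid, reported as AUC and Cmax; bioavailability (F%) calculated for the acid.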

Data set [6] relates to Liver microsomes. As to the kind of experiment: Stability in rat liver microsomes assessed as prodrug hydrolysis. The data set is classed as ADME, Microsome. A digest of the protocol:
as §1

Data set [7] deals with Cynomolgus monkey. Description: Antiinflammatory activity in cynomolgus monkey challenged with aerosolized Ascaris suum extract assessed as reduction in total leukocytes influx into lungs at 10 and 30 mg/kg, po administered 2 hrs before antigen challenge measured 24 hrs after antigen challenge. To be noted: Macaca fascicularis. It is filed as functional, organism-based. Details: dose 30 mg/kg. The method, boiled down: (§3)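 Cynomolgus monkeys (atopic) dosed orally at 10 or 30 mg/kg, or vehicle, then challenged 2 h later with aerosolized Ascaris suum extract. Bronchiolar lavage fluid collected 24 h post-challenge and inflammatory cells counted by type (macrophages, neutrophils, eosinophils, lymphocytes, total) as cells ×10^4/mL.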

Data set [8] can be described thus: Oral bioavailability in rat. To be noted: in vivo. The data set is classed as ADME, organism-based.
A short description of data set [9]: Oral bioavailability in dog at 50 mg/kg. To be noted: in vivo. It is filed as ADME, organism-based, Canis lupus familiaris. The method, boiled down: as §2
Data set [10] has as its system Rattus norvegicus. Description: AUC in rat assessed as (2S)-2-(2,6-dichlorobenzamido)-3-(4-(2-hydroxy-1,6-dimethyl-4-(trifluoromethyl)-1,2-dihydropyridin-3-yl)phenyl)propanoic acid level at 50 mg/kg, po. The data set is classed as ADME, organism-based, Plasma. More on the design: dose 50 mg/kg, route oral. To be noted: in vivo. The method, boiled down:
as §2

In data set [11] the test system is Liver. As to the kind of experiment: Stability in mouse liver microsomes assessed as prodrug hydrolysis. It is filed as ADME, Microsome. The method, boiled down: as §1
The nature of data set [12]: Apparent permeability across human Caco2 cells. To be noted: Caco-2. The data set is classed as ADME, cell-based.
Data set [13] deals with Rattus norvegicus. As to the kind of experiment: Cmax in rat at 50 mg/kg, po. It is filed as ADME, organism-based. More on the design: dose 50 mg/kg, route oral. To be noted: in vivo. A digest of the protocol: as §2
Another data set has as its system Plasma. As to the kind of experiment: Stability in dog plasma assessed as unchanged prodrug level on days 1 and 6. The data set is classed as ADME, cell-free, Canis lupus familiaris. A digest of the protocol:
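Unchanged prodrug measured in dog plasma on days 1 and 6 of subchronic safety studies after dosing with the ester prodrug.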

Data set [14] concerns Cynomolgus monkey. Description: Antiinflammatory activity in cynomolgus monkey challenged with aerosolized Ascaris suum extract assessed as reduction in lymphocytes influx into lungs at 10 and 30 mg/kg, po administered 2 hrs before antigen challenge measured 24 hrs after antigen challenge. It is filed as functional, organism-based. More on the design: dose 30 mg/kg. To be noted: Macaca fascicularis. The method, boiled down:
as §3

Data set [15] relates to Canis familiaris. Description: Cmax in dog at 50 mg/kg, po. The data set is classed as ADME, organism-based, Canis lupus familiaris. Details: dose 50 mg/kg, route oral. To be noted: in vivo. A digest of the protocol:
as §2

The test system of data set [16] is Macaca fascicularis. Description: AUC in monkey assessed as (2S)-2-(2,6-dichlorobenzamido)-3-(4-(2-hydroxy-1,6-dimethyl-4-(trifluoromethyl)-1,2-dihydropyridin-3-yl)phenyl)propanoic acid level at 30 mg/kg, po. To be noted: cynomolgus monkey, in vivo.
The nature of data set [17]: Stability in simulated intestinal fluid at pH 7.5 assessed as half life. The data set is classed as physicochemical.
Data set [18] deals with Liver. Description: Stability in dog liver microsomes assessed as prodrug hydrolysis. It is filed as ADME, Canis lupus familiaris, Microsome. The method, boiled down: as §1
For data set [19], the system named is Cynomolgus monkey. As to the kind of experiment: Antiinflammatory activity in cynomolgus monkey challenged with aerosolized Ascaris suum extract assessed as reduction in eosinophils influx into lungs at 10 and 30 mg/kg, po administered 2 hrs before antigen challenge measured 24 hrs after antigen challenge. Details: dose 30 mg/kg. It is filed as functional, organism-based. To be noted: Macaca fascicularis. The method, boiled down:
as §3

The test system of data set [20] is Cynomolgus monkey. As to the kind of experiment: Antiinflammatory activity in cynomolgus monkey challenged with aerosolized Ascaris suum extract assessed as reduction in neutrophils influx into lungs at 10 and 30 mg/kg, po administered 2 hrs before antigen challenge measured 24 hrs after antigen challenge. The data set is classed as functional, organism-based. Details: dose 30 mg/kg. To be noted: Macaca fascicularis. The method, boiled down:
as §3

The test system of data set [21] is Macaca fascicularis. Description: Oral bioavailability in monkey at 30 mg/kg. To be noted: cynomolgus monkey, in vivo.
The target in another data set is hERG (KCNH2) (Homo sapiens, UniProt Q12809). As to the kind of experiment: Inhibition of human ERG.
Chain of hERG (KCNH2) (Q12809 whole entry): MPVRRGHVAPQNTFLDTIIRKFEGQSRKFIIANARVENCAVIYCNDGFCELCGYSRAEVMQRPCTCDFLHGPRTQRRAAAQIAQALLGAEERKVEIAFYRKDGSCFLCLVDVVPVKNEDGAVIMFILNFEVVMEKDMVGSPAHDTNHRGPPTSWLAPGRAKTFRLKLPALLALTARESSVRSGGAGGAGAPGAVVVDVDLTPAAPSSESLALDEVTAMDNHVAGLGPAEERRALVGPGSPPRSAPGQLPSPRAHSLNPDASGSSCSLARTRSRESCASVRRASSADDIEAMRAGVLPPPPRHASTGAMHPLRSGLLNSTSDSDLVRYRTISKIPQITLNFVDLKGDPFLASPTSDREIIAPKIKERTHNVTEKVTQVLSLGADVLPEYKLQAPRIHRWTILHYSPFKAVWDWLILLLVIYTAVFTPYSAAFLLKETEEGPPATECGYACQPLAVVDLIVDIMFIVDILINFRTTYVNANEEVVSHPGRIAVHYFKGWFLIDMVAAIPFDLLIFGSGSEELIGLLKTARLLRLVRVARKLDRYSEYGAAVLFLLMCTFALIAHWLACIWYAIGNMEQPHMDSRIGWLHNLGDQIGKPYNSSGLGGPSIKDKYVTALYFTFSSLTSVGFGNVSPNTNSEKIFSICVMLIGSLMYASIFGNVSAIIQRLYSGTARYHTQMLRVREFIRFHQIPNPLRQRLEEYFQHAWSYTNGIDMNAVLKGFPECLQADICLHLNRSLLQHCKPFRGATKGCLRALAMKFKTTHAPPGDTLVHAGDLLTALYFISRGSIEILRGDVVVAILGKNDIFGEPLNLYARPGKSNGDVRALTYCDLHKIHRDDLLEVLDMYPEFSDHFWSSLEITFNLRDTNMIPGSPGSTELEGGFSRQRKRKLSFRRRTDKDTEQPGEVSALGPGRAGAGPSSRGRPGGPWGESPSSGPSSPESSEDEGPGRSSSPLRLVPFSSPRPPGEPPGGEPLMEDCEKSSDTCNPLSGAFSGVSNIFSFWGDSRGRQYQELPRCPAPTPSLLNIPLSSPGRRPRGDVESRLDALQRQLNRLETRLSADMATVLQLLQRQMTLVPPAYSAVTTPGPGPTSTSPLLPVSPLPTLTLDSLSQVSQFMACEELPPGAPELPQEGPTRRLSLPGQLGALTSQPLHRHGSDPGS
In data set [22] the test system is Canis familiaris. Description: AUC in dog assessed as (2S)-2-(2,6-dichlorobenzamido)-3-(4-(2-hydroxy-1,6-dimethyl-4-(trifluoromethyl)-1,2-dihydropyridin-3-yl)phenyl)propanoic acid level at 50 mg/kg, po. The data set is classed as ADME, organism-based, Canis lupus familiaris, Plasma. More on the design: dose 50 mg/kg, route oral. To be noted: in vivo. A digest of the protocol:
as §2

A short description of data set [23]: Stability in plasma (unknown origin) assessed as unchanged prodrug level. The data set is classed as ADME, cell-free.

The solubility is how much of the substance goes into solution per volume. A word on the bioavailability: it is dose-corrected exposure relative to a reference, in per cent. The AUC is the area under the concentration-time curve, a measure of exposure. The Papp is the rate of passage across a membrane or cell layer, normalised by area and donor concentration. By Cmax is commonly meant the peak of the concentration-time curve. As usually defined, the IC20 is the concentration at which the effect reaches the 20% level. For `Cc1cc(C(F)(F)F)c(-c2ccc(C[C@H](NC(=O)c3c(Cl)cccc3Cl)C(=O)OCCCN3CCOCC3)cc2)c(=O)n1C`, the solubility is 3900 µg/mL (≈ 5960 µM) in data set [1] and 330 µg/mL (≈ 504 µM) in data set [2]. Further, the Stability result in [3] is “Unstable”; in the data set with Liver microsomes [4] it was “Stable”; in the data set on Liver microsomes [6] it was “Unstable”; with Liver [11] it was “Unstable”; with Plasma, 10%; in data set [17] (simulated gi fluid), “Stable”. Further, the Stability result with Liver [18] is on record as “Stable”. Also, the bioavailability in [5] is 11%; in data set [8], 11%; in data set [9] it was 13%; in the data set with Macaca fascicularis [21], 46%. Moreover, the result with Cynomolgus monkey [7], in the data set with Cynomolgus monkey [14], in the data set with Cynomolgus monkey [19] and with Cynomolgus monkey [20] was Active. Besides, the figures for the AUC in the data set on Rattus norvegicus [10], in the data set with Macaca fascicularis [16] and in the data set on Canis familiaris [22] were 6100 ng·h/mL, 30150 ng·h/mL and 6420 ng·h/mL, respectively. Besides, the Papp in data set [12] stood at 16.5 ×10⁻⁶ cm/s. Moreover, the Cmax in the data set with Rattus norvegicus [13] came out at 2500 ng/mL; in the data set on Canis familiaris [15], 2400 ng/mL. The compound also showed an IC20 against hERG (KCNH2) of 2.9 µM.

For orientation: half-life means the time in which the quantity being followed falls by half. For the compound `Cc1cc(C(F)(F)F)c(-c2ccc(C[C@H](NC(=O)c3c(Cl)cccc3Cl)C(=O)OCCN3CCOCC3)cc2)c(=O)n1C`, the results for the solubility in data set [1] and in [2] were greater than 13000 µg/mL and 200 µg/mL (≈ 312 µM), respectively. The bioavailability in data set [8] turned out to be 15%. Further, the Papp in data set [12] came out at 16.2 ×10⁻⁶ cm/s. The half-life in data set [17] (simulated intestinal fluid) is 4 h. For the same compound, in data set [23], the Stability entry is recorded as “Stable”. In addition, at hERG (KCNH2), the IC20 was 11 µM.

Values taken from ChEMBL document CHEMBL2331548, “Identification of N-acyl 4-(3-pyridonyl)phenylalanine derivatives and their orally active prodrug esters as dual acting α4β1 and α4β7 receptor antagonists” (Bioorg Med Chem Lett, 2013).
